Common to all, as to format: functional
Assay [1] has as its system Staphylococcus aureus. Briefly: In vitro inhibitory activity against Staphylococcus aureus (EryRi 011GO25i). In outline: (§1)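 Two-fold agar dilution on Mueller-Hinton agar (pH 7.4). Inoculum from overnight plate cultures suspended in Mueller-Hinton broth, adjusted to 10^9 CFU/mL, diluted 1:200 and spotted by multipoint inoculator at about 10^4 CFU/spot. Plates incubated 37 °C for 20 h. MIC taken as lowest concentration with no visible growth.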

The subject of assay [2] is Streptococcus pneumoniae. In words: In vitro inhibitory activity against Streptococcus pneumoniae (EryRi 030SJ5i). In outline:
as §1

The subject of assay [3] is Staphylococcus aureus. In words: In vitro inhibitory activity against Staphylococcus aureus (011UC4). In outline: as §1
Assay [4] concerns Staphylococcus epidermidis. Briefly: In vitro inhibitory activity against Staphylococcus epidermidis (EryRi 012GO11i). An outline of the steps: as §1
The subject of assay [5] is Streptococcus pyogenes. In words: In vitro inhibitory activity against Streptococcus pyogenes (02A1UC1). An outline of the steps: as §1
Assay [6] has as its system Streptococcus pneumoniae. Briefly: In vitro inhibitory activity against Streptococcus pneumoniae (032UC1). An outline of the steps:
as §1

Assay [7] concerns Haemophilus influenzae. Briefly: In vitro inhibitory activity against Haemophilus influenzae (351HT3). An outline of the steps:
as §1

Assay [8] deals with Escherichia coli. Briefly: In vitro inhibitory activity against Escherichia coli (250 UC5). An outline of the steps: as §1
The test system of assay [9] is Haemophilus influenzae. Briefly: In vitro inhibitory activity against Haemophilus influenzae (351CB12). An outline of the steps:
as §1

The test system of assay [10] is Staphylococcus aureus. In words: In vitro inhibitory activity against Staphylococcus aureus (EryRc 011CB20). An outline of the steps:
as §1

Assay [11] deals with Streptococcus pneumoniae. In words: In vitro inhibitory activity against Streptococcus pneumoniae (EryRc 030SJ1). In outline: as §1

In brackets after ≈: the same amount, converted by molar mass.

Turning to `CC[C@H]1OC(=O)[C@H](C)[C@@H](O[C@H]2C[C@@](C)(OC)[C@@H](O)[C@H](C)O2)[C@H](C)[C@@H](O[C@@H]2O[C@H](C)C[C@H](N(C)C)[C@H]2O)[C@](C)(OC)C[C@@H](C)C(=O)[C@H](C)[C@H]2N(CCCCc3ccccc3)C(=O)O[C@]12C`, the MIC in [1] turned out to be 20 µg/mL (≈ 22.1 µM); in [2], 1.2 µg/mL (≈ 1.33 µM); in assay [3] it was 0.3 µg/mL (≈ 0.331 µM); in assay [4], 40 µg/mL (≈ 44.2 µM); in assay [5], 0.04 µg/mL (≈ 0.0442 µM); in assay [6], 0.02 µg/mL (≈ 0.0221 µM). The MIC was determined as 2.5 µg/mL (≈ 2.76 µM) in assay [7]; 40 µg/mL (≈ 44.2 µM) in assay [8]; 2.5 µg/mL (≈ 2.76 µM) in assay [9]; 20 µg/mL (≈ 22.1 µM) in assay [10]; 10 µg/mL (≈ 11 µM) in assay [11].
`CC[C@H]1OC(=O)[C@H](C)C(=O)[C@H](C)[C@@H](O[C@@H]2O[C@H](C)C[C@H](N(C)C)[C@H]2O)[C@](C)(OC)C[C@@H](C)/C(=N\OCCNCc2ccccc2)[C@H](C)[C@@H](O)[C@]1(C)O`: the MIC in assay [1] worked out at 5 µg/mL (≈ 6.79 µM); in assay [2] it was 40 µg/mL (≈ 54.4 µM); in assay [3] it was 0.6 µg/mL (≈ 0.815 µM); in assay [4], 5 µg/mL (≈ 6.79 µM); in assay [5] it was 0.6 µg/mL (≈ 0.815 µM); in assay [6] it was 0.15 µg/mL (≈ 0.204 µM). In addition, the MIC in assay [7], in assay [8], in assay [9], in [10] and in assay [11] was 40 µg/mL (≈ 54.4 µM) throughout.
Consider `CC[C@H]1OC(=O)[C@H](C)[C@@]2(O)O[C@@](C)(C[C@@H](C)/C(=N\OCOCCOC)[C@H](C)[C@@H](O)[C@]1(C)O)[C@H](O[C@@H]1O[C@H](C)C[C@H](N(C)C)[C@H]1O)[C@H]2C`, for which the MIC in [1], in assay [2], in assay [3], in assay [4], in [5] and in assay [6] was 40 µg/mL (≈ 59.1 µM) in each case. The MIC in [7], in assay [8], in assay [9], in assay [10] and in assay [11] was 40 µg/mL (≈ 59.1 µM) in each case.
Take `CC[C@H]1OC(=O)[C@H](C)C(=O)[C@H](C)[C@@H](O[C@@H]2O[C@H](C)C[C@H](N(C)C)[C@H]2O)[C@](C)(OC)C[C@@H](C)/C(=N\OCCN2CCOCC2)[C@H](C)[C@@H](O)[C@]1(C)O`: the MIC in assay [1] was 10 µg/mL (≈ 14 µM); in assay [2], 20 µg/mL (≈ 27.9 µM); in assay [3], 1.2 µg/mL (≈ 1.68 µM); in assay [4], 2.5 µg/mL (≈ 3.49 µM); in assay [5], 0.15 µg/mL (≈ 0.21 µM); in assay [6], 40 µg/mL (≈ 55.9 µM). Moreover, the MIC in [7] turned out to be 40 µg/mL (≈ 55.9 µM); in assay [8], 40 µg/mL (≈ 55.9 µM); in assay [9], 40 µg/mL (≈ 55.9 µM); in assay [10], 40 µg/mL (≈ 55.9 µM); in assay [11] it was 5 µg/mL (≈ 6.98 µM).
In the case of `CC[C@H]1OC(=O)[C@H](C)C(=O)[C@H](C)[C@@H](O[C@@H]2O[C@H](C)C[C@H](N(C)C)[C@H]2O)[C@](C)(OC)C[C@@H](C)/C(=N\OCCNCCN2CCCC2)[C@H](C)[C@@H](O)[C@]1(C)O`, the MIC in [1] came out at 1.2 µg/mL (≈ 1.62 µM); in [2], 1.2 µg/mL (≈ 1.62 µM); in [3] it was 0.3 µg/mL (≈ 0.404 µM); in assay [4], 0.6 µg/mL (≈ 0.808 µM); in assay [5] it was 0.04 µg/mL (≈ 0.0538 µM); in assay [6], 10 µg/mL (≈ 13.5 µM). Further, the MIC in assay [7] came to 20 µg/mL (≈ 26.9 µM); in [8], 40 µg/mL (≈ 53.8 µM); in assay [9], 10 µg/mL (≈ 13.5 µM); in [10] it was 40 µg/mL (≈ 53.8 µM); in assay [11] it was 0.6 µg/mL (≈ 0.808 µM).
In the case of `CCCNCCO/N=C1\[C@H](C)C[C@@](C)(OC)[C@H](O[C@@H]2O[C@H](C)C[C@H](N(C)C)[C@H]2O)[C@@H](C)C(=O)[C@@H](C)C(=O)O[C@H](CC)[C@@](C)(O)[C@H](O)[C@H]1C`, the MIC in [1] was 0.3 µg/mL (≈ 0.436 µM); in assay [2], 1.2 µg/mL (≈ 1.74 µM); in assay [3] it was 0.15 µg/mL (≈ 0.218 µM); in [4] it was 0.15 µg/mL (≈ 0.218 µM); in assay [5], 0.04 µg/mL (≈ 0.0581 µM); in [6], 10 µg/mL (≈ 14.5 µM). Moreover, the MIC in [7] came to 40 µg/mL (≈ 58.1 µM); in assay [8], 40 µg/mL (≈ 58.1 µM); in assay [9], 10 µg/mL (≈ 14.5 µM); in [10] it was 40 µg/mL (≈ 58.1 µM); in assay [11], 40 µg/mL (≈ 58.1 µM).
`CC[C@H]1OC(=O)[C@H](C)C(=O)[C@H](C)[C@@H](O[C@@H]2O[C@H](C)C[C@H](N(C)C)[C@H]2O)[C@](C)(OC)C[C@@H](C)/C(=N\OCCNCCCn2ccnc2)[C@H](C)[C@@H](O)[C@]1(C)O`: the MIC in [1] was found to be 2.5 µg/mL (≈ 3.32 µM); in [2], 20 µg/mL (≈ 26.5 µM); in assay [3], 0.3 µg/mL (≈ 0.398 µM); in [4] it was 1.2 µg/mL (≈ 1.59 µM); in [5], 0.04 µg/mL (≈ 0.0531 µM); in assay [6], 0.3 µg/mL (≈ 0.398 µM). The MIC in assay [7] came to 5 µg/mL (≈ 6.63 µM); in [8] it was 40 µg/mL (≈ 53.1 µM); in assay [9], 5 µg/mL (≈ 6.63 µM); in assay [10], 40 µg/mL (≈ 53.1 µM); in assay [11], 40 µg/mL (≈ 53.1 µM).
